ChEMBL document CHEMBL4390675, “Dopamine D4 Receptor-Selective Compounds Reveal Structure-Activity Relationships that Engender Agonist Efficacy” (J Med Chem, 2019)
Active and inactive are the calls of the source. The calls are words filed in the database; no cut-off is given here.

Legend:
[1] = target: T1, D(4) dopamine receptor (Homo sapiens) (UniProt P21917); test: Antagonist activity at human D4 receptor expressed in CHOK1 cells assessed as inhibition of dopamine-induced beta-arrestin recruitment measured after 90 mins by luminescence assay relative to control; type: cell-based; set-up: concentration or dose not given beside the values
T1 sequence (whole entry): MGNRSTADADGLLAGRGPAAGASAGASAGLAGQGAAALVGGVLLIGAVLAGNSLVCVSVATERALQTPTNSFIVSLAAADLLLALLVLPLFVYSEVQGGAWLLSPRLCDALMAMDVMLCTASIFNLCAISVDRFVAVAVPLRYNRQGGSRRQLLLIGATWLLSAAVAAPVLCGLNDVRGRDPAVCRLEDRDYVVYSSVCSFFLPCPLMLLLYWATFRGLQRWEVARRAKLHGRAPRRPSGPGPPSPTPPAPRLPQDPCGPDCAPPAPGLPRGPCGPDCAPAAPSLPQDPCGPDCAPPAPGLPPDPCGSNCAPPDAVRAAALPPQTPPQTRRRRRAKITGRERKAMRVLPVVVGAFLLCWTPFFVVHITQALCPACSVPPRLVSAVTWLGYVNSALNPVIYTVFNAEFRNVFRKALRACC

[2] = target: D(1A) dopamine receptor (Homo sapiens) (UniProt P21728); test: Antagonist activity at D1 receptor (unknown origin) stably expressed in CHOK1 cells assessed as inhibition of dopamine-induced beta-arrestin recruitment measured after 90 mins by luminescence assay; type: cell-based
Sequence of D(1A) dopamine receptor (Homo sapiens) (P21728 whole entry): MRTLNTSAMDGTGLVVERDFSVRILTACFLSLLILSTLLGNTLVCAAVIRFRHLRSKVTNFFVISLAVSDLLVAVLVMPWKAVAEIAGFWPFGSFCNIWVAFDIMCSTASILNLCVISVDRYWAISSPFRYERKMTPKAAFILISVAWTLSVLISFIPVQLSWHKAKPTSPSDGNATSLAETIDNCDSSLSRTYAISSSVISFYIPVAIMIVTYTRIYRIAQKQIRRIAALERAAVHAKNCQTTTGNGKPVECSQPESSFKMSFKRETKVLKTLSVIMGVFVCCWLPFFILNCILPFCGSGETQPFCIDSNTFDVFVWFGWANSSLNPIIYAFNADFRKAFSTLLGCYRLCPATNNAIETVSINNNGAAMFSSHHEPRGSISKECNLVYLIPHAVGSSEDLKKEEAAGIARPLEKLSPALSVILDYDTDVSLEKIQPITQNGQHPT

D(3) dopamine receptor [3] = target: T2, D(3) dopamine receptor (Homo sapiens, UniProt P35462); test: Displacement of [3H](R)-(+)-7-OH-DPAT from human D3 receptor expressed in HEK293 cell membranes measured after 90 mins by scintillation counting method
T2 sequence (P35462 whole entry): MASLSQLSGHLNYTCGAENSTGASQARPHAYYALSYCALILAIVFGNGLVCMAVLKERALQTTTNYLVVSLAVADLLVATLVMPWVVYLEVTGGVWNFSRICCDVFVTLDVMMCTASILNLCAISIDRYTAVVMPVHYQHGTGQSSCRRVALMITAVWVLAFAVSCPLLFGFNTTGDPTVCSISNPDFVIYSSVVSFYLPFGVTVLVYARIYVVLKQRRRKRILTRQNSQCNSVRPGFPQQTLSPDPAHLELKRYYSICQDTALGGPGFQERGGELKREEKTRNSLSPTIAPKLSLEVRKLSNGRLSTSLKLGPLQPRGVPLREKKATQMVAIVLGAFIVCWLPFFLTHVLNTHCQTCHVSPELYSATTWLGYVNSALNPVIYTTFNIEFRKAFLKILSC
In short: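 Fresh HEK293 hD3R membranes (40 μg/well) in 50 mM Tris, 10 mM MgCl2, 1 mM EDTA, pH 7.4 were incubated with 0.5 nM [3H]-(R)-(+)-7-OH-DPAT and half-log compound dilutions in 30% DMSO for 90 min at room temperature. Nonspecific binding was defined with 10 μM (+)-butaclamol. Samples were filtered on PEI-soaked GF/B filters and counted by scintillation.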

[4] = target: D(1B) dopamine receptor (Homo sapiens) (UniProt P21918); test: Antagonist activity at D5 receptor (unknown origin) stably expressed in CHOK1 cells assessed as inhibition of dopamine-induced beta-arrestin recruitment measured after 90 mins by luminescence assay; type: cell-based
Sequence of D(1B) dopamine receptor (Homo sapiens) (P21918 whole entry): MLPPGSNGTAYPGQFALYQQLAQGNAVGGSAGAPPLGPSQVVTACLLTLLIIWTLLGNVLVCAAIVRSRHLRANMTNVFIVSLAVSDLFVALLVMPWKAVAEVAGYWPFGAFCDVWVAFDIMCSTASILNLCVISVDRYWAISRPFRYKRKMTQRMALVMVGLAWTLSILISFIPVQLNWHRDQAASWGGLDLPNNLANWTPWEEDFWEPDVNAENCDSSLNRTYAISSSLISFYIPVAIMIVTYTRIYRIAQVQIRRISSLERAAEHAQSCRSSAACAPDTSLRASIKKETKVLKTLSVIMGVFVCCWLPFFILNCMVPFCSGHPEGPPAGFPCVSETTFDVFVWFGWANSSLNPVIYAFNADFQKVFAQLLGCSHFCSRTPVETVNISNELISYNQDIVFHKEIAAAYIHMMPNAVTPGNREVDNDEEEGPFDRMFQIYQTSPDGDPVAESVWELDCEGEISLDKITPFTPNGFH

[5] = target: T1, D(4) dopamine receptor (Homo sapiens); test: Agonist activity at human D4 receptor expressed in CHOK1 cells assessed as inhibition of forskolin-induced cAMP accumulation measured after 30 mins by Eu-cAMP tracer based TR-FRET assay relative to dopamine; type: functional, cell-based
In short: (§1)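 LANCE Ultra TR-FRET cAMP assay in CHO-K1 cells stably expressing human D2R long isoform or D4R. Cells were plated in HBSS/5 mM HEPES/0.2 μM metabisulfite, then immediately given compound plus forskolin (10 μM final) for 30 min at room temperature. Eu-cAMP tracer and ULight-anti-cAMP were added for 2 h in the dark. Values are % of maximal dopamine signal, nonlinear regression of triplicate runs, n = 3–4.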

[6] = target: T1, D(4) dopamine receptor (Homo sapiens); test: Antagonist activity at human D4 receptor expressed in CHOK1 cells assessed as suppression of dopamine-induced inhibition of forskolin-stimulated cAMP accumulation measured after 30 mins by Eu-cAMP tracer based TR-FRET assay relative to dopamine; type: functional, cell-based; set-up: concentration or dose not given beside the values
D(3) dopamine receptor [7] = target: T2, D(3) dopamine receptor; test: Displacement of [3H]N-methylspiperone from human D3 receptor expressed in HEK293 cell membranes measured after 60 mins by scintillation counting method
In short: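 HEK293 cells stably expressing human D3R; membranes in EBSS buffer pH 7.4, stored at −80 °C. 20 μg protein/well with 0.4 nM [3H]N-methylspiperone (final), half-log dilutions in 30% DMSO, in triplicate. 60 min at room temperature, then GF/B filtration. Nonspecific binding with 10 μM (+)-butaclamol.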

D(4) dopamine receptor [8] = target: T3, D(4) dopamine receptor (Homo sapiens, UniProt P21917); test: Antagonist activity at human D4 receptor expressed in CHOK1 cells assessed as suppression of dopamine-induced inhibition of forskolin-stimulated cAMP accumulation measured after 30 mins by Eu-cAMP tracer based TR-FRET assay; type: functional, cell-based
T3 sequence (P21917 whole entry): T1 sequence (whole entry)

D(2) dopamine receptor [9] = target: T4, D(2) dopamine receptor (Homo sapiens, UniProt P14416); test: Agonist activity at human D2L receptor expressed in CHOK1 cells assessed as inhibition of forskolin-induced cAMP accumulation measured after 30 mins by Eu-cAMP tracer based TR-FRET assay relative to dopamine; type: cell-based; details: 0.5 h
T4 sequence (P14416 whole entry): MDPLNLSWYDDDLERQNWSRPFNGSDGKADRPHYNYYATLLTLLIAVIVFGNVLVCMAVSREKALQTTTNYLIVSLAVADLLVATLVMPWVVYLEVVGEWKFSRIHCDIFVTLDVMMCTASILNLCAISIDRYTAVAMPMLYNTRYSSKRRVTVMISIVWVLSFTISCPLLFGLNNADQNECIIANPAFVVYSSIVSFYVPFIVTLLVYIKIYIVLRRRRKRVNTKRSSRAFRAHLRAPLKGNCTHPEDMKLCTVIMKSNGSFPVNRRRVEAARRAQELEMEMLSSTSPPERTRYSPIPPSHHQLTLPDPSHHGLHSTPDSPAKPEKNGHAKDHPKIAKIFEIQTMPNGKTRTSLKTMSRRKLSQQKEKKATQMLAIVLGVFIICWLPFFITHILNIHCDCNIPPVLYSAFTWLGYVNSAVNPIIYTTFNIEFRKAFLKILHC

[10] = target: T1, D(4) dopamine receptor (Homo sapiens); test: Agonist activity at human D4 receptor expressed in CHOK1 cells assessed as induction of beta-arrestin recruitment measured after 90 mins by luminescence assay relative to control; type: cell-based
In short: (§2)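 PathHunter enzyme-complementation assay in CHO-K1 cells stably expressing human D2R long isoform, D3R or D4R, seeded overnight in Ham's F12/10% FBS. Compounds were diluted in PBS with 0.2 μM sodium metabisulfite and applied at multiple concentrations for 90 min at 37 °C. Detection reagent was added for 45–60 min at room temperature, then luminescence was read. Values are % of maximal dopamine response, from nonlinear regression of triplicate runs, mean ± SEM, n = 3–4.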

D(3) dopamine receptor [11] = target: T2, D(3) dopamine receptor; test: Antagonist activity at human D3 receptor expressed in CHOK1 cells assessed as inhibition of dopamine-induced beta-arrestin recruitment measured after 90 mins by luminescence assay; type: cell-based; details: read-out: IC50
In short: (§3)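 Antagonist-mode PathHunter β-arrestin assay in CHO-K1 cells stably expressing human D2R long isoform or D3R, seeded overnight. Compound dilutions in PBS with 0.2 μM metabisulfite were co-incubated with an EC80 dopamine concentration for 90 min at 37 °C. Detection reagent was added for 45–60 min at room temperature, then luminescence was read. Values are % of dopamine EC80 response, from nonlinear regression of triplicate runs, n = 3–4.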

D(4) dopamine receptor [12] = target: T3, D(4) dopamine receptor; test: Agonist activity at human D4 receptor expressed in CHOK1 cells assessed as inhibition of forskolin-induced cAMP accumulation measured after 30 mins by Eu-cAMP tracer based TR-FRET assay; type: functional, cell-based; details: read-out: EC50; in short: as §1
D(4) dopamine receptor [13] = target: T3, D(4) dopamine receptor; test: Displacement of [3H](R)-(+)-7-OH-DPAT from human D4.4 receptor expressed in HEK293 cell membranes measured after 90 mins by scintillation counting method
In short: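 HEK293 cells stably expressing human D4.4R; membranes used fresh in 50 mM Tris, 10 mM MgCl2, 1 mM EDTA, pH 7.4. 60 μg protein/well with 3 nM [3H]-(R)-(+)-7-OH-DPAT (final), half-log dilutions in 30% DMSO, in triplicate. 90 min at room temperature, then GF/B filtration. Nonspecific binding with 10 μM (+)-butaclamol.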

[14] = target: D(1A) dopamine receptor (Homo sapiens) (UniProt P21728); test: Agonist activity at D1 receptor (unknown origin) stably expressed in CHOK1 cells assessed as induction of beta-arrestin recruitment measured after 90 mins by luminescence assay; type: cell-based
D(4) dopamine receptor [15] = target: T3, D(4) dopamine receptor; test: Antagonist activity at human D4 receptor expressed in CHOK1 cells assessed as inhibition of dopamine-induced beta-arrestin recruitment measured after 90 mins by luminescence assay; type: cell-based; details: read-out: IC50
D(3) dopamine receptor [16] = target: T2, D(3) dopamine receptor; test: Agonist activity at human D3 receptor expressed in CHOK1 cells assessed as induction of beta-arrestin recruitment measured after 90 mins by luminescence assay relative to control; type: cell-based; in short: as §2
D(3) dopamine receptor [17] = target: T2, D(3) dopamine receptor; test: Agonist activity at human D3 receptor expressed in CHOK1 cells assessed as induction of beta-arrestin recruitment measured after 90 mins by luminescence assay; type: cell-based; details: read-out: EC50; in short: as §2
D(4) dopamine receptor [18] = target: T3, D(4) dopamine receptor; test: Agonist activity at human D4 receptor expressed in CHOK1 cells assessed as induction of beta-arrestin recruitment measured after 90 mins by luminescence assay; type: cell-based; details: read-out: EC50; in short: as §2
[19] = target: D(1B) dopamine receptor (Homo sapiens) (UniProt P21918); test: Agonist activity at D5 receptor (unknown origin) stably expressed in CHOK1 cells assessed as induction of beta-arrestin recruitment measured after 90 mins by luminescence assay; type: cell-based
D(2) dopamine receptor [20] = target: T4, D(2) dopamine receptor; test: Agonist activity at human D2L receptor expressed in CHOK1 cells assessed as induction of beta-arrestin recruitment measured after 90 mins by luminescence assay relative to control; type: cell-based
In short: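 PathHunter enzyme-complementation assay in CHO-K1 cells stably expressing human D2R long isoform, seeded 2625 cells/well and incubated overnight. Compounds diluted in PBS with 0.2 μM sodium metabisulfite, tested at multiple concentrations, 90 min at 37 °C. Detection reagent then 45–60 min at room temperature, luminescence read. Normalized to maximal dopamine response. Nonlinear regression of triplicate runs, n = 3–4.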

D(3) dopamine receptor [21] = target: T2, D(3) dopamine receptor; test: Antagonist activity at human D3 receptor expressed in CHOK1 cells assessed as inhibition of dopamine-induced beta-arrestin recruitment measured after 90 mins by luminescence assay relative to control; type: cell-based; in short: as §3
D(4) dopamine receptor [22] = target: T3, D(4) dopamine receptor; test: Displacement of [3H]N-methylspiperone from human D4.4 receptor expressed in HEK293 cell membranes measured after 60 mins by scintillation counting method
In short: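 Frozen HEK293 membranes stably expressing human D4.4R (30 μg/well) in EBSS-bicarbonate buffer, pH 7.4, were incubated with 0.4 nM [3H]N-methylspiperone and half-log compound dilutions (30% DMSO vehicle) for 60 min at room temperature. Nonspecific binding was defined by 10 μM (+)-butaclamol. Samples were filtered on GF/B filters and counted by scintillation.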

`Cc1cccc(NC(=O)CN2CCN(c3ncccn3)CC2)c1` was tested, and the inhibition [1] was 80.6%, the inhibition [2] was “inactive” and the Ki (D(3) dopamine receptor [3]) was 5990 nM. For the same compound, the inhibition [4] was “inactive”, the Emax [5] was 64.6% and the inhibition [6] was 45%. For the same compound, the Ki (D(3) dopamine receptor [7]) was over 10000 nM, the IC50 (D(4) dopamine receptor [8]) was 463 nM and the Emax (D(2) dopamine receptor [9]) was 54.4%. The Emax [10] was 24.7%, the IC50 (D(3) dopamine receptor [11]) was over 100000 nM and the EC50 (D(4) dopamine receptor [12]) was 3.4 nM. For the same compound, the Ki (D(4) dopamine receptor [13]) was 5.66 nM, the Activity [14] was “inactive” and the IC50 (D(4) dopamine receptor [15]) was 197 nM. It also gave an Emax (D(3) dopamine receptor [16]) of 58.4%, an EC50 (D(3) dopamine receptor [17]) of 5580 nM and an EC50 (D(4) dopamine receptor [18]) of 278 nM. For the same compound, the Activity [19] was “inactive”, the Emax (D(2) dopamine receptor [20]) was 39.6% and the inhibition (D(3) dopamine receptor [21]) was “inactive”. It also gave a Ki (D(4) dopamine receptor [22]) of 318 nM.
